# Laboratory results: ChEMBL document CHEMBL1123901, “Inhibition of delayed hypersensitivity reactions by cinnamyl 1-thioglycosides” (J Med Chem, 1987)
# pIC50: −log10 of the molar value.
# Assays:
# Format in all cases: functional
# [1] = species: Cavia porcellus; assay: Effect on guinea pig T cell proliferation was tested by measuring the incorporation of [3H]thymidine uptake at the concentration of 750 uM
# Outline: (§1)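 Strain 2 female guinea pigs were immunized with 100 μg OVA in CFA split over the footpads. At day 14 they received mineral oil ip, and the exudate was collected 4 days later. T cells were enriched on nylon wool. 2×10^5 cells per well were cultured with 10% irradiated (2100 rads) exudate cells, OVA (10 μg/mL) and compound, for 72 h at 37 °C in 5% CO2. [3H]thymidine (1 μCi) was added 18-24 h before harvest. Triplicate wells; mean Δcpm ± SD.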
# [2] = species: Cavia porcellus; assay: Effect on guinea pig T cell proliferation was tested by measuring the incorporation of [3H]thymidine uptake at the concentration of 10 uM; outline: as §1
# [3] = species: Cavia porcellus; assay: Inhibitory activity against [3H]thymidine uptake by cinnamyl 1-thioglycosides in guinea pig T cell proliferation; conditions: Cavia porcellus, T-cell, 72 h; outline: as §1
# [4] = species: Cavia porcellus; assay: Effect on guinea pig T cell proliferation was tested by measuring the incorporation of [3H]thymidine uptake at the concentration of 250 uM; outline: as §1
# [5] = species: Cavia porcellus; assay: Effect on guinea pig T cell proliferation was tested by measuring the incorporation of [3H]thymidine uptake at the concentration of 1000 uM; outline: as §1
# [6] = species: Cavia porcellus; assay: Effect on guinea pig T cell proliferation was tested by measuring the incorporation of [3H]-thymidine uptake at the concentration of 0 uM; outline: as §1
# [7] = species: Cavia porcellus; assay: Effect on guinea pig T cell proliferation was tested by measuring the incorporation of [3H]thymidine uptake at the concentration of 500 uM; outline: as §1
# [8] = species: Cavia porcellus; assay: Effect on guinea pig T cell proliferation was ested by measuring the incorporation of (+/)-[3H]thymidine uptake at the concentration of 100 uM; outline: as §1
# [9] = test system: Mus musculus; assay: Compound was administered orally to mice before increase in foot-pad thickness at a dose of 2.5 mg/kg; conditions: route oral
# Outline: (§2)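 DTH in A/J female mice (20-23 g): cyclophosphamide 200 mg/kg sc, then iv sensitization with 10^8 washed SRBC 3 days later. On day 6 after sensitization, one hind footpad challenged with 10^8 SRBC in 20 μL, the other given saline. Dosing ip or po to overnight-fasted mice 20 min before challenge. Swelling read at 24 and 48 h as antigen minus saline footpad (mm × 10), by constant-pressure caliper.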
# [10] = test system: Mus musculus; assay: Percent reduction in mice after oral administration 2.5 mg/kg; outline: as §2
SMILES,Activity [1],Activity [2],pIC50 [3],Activity [4],Activity [5],Activity [6],Activity [7],Activity [8],Activity [9] [mm x10],Reduction [10] [%]
[N-]=[N+]=NCC1OC(SC/C=C/c2ccccc2)C(O)C(O)C1O (stereo not given),0 Δcpm x 10^-3,21 Δcpm x10e-3,3.62,14.3 Δcpm x10e-3,0.06 Δcpm x10e-3,33.5 Δcpm x10e-3,2.26 Δcpm x10e-3,21.1 Δcpm x10e-3,–,–
C[C@@H]1C[C@H]2[C@@H]3CCC4=CC(=O)C=C[C@]4(C)[C@@]3(F)[C@@H](O)C[C@]2(C)[C@@]1(O)C(=O)CO [DEXAMETHASONE],–,–,–,–,–,–,–,–,0.3,68
